The values below come from paper PMC10329767 (Biochemistry, 2023).

Data set [1] can be described thus: 19F NMR pH titration of the free amino acid in solution. The class given is physicochemical. Particulars: 19F NMR chemical shift vs pD. The method, boiled down: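 Free fluorinated Tyr amino acid (5 mg) dissolved in 30 mM deuterated PIPES buffer; pD adjusted with DCl or NaOD across pD 3.6–12.5. 19F spectra recorded on a 400 MHz spectrometer. The 19F chemical shift was plotted against pD and fitted to obtain pKa values.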

Data set [2] deals with 2,3,5-F3Y158 InhA. It counts as biochemical, Mycobacterium tuberculosis. Particulars: 2,3,5-F3Y158 InhA vs wild-type.
Data set [3] deals with T1, wild-type InhA (Mycobacterium tuberculosis, UniProt P9WGR1). Nature of the data set: Direct binding fluorescence titration of NADH.
Data set [4] addresses 2,3,5-F3Y158 InhA. On the set-up: species or system Mycobacterium tuberculosis. Particulars: NADH binding, 25 °C, pH 6.8.
Data set [5] deals with 3,5-F2Y158 InhA. On the set-up: species or system Mycobacterium tuberculosis. Particulars: NADH binding, 25 °C, pH 6.8.
The target in data set [6] is 3-FY158 InhA. Briefly: Direct binding fluorescence titration of NADH. More on the design: species or system Mycobacterium tuberculosis. As to conditions: 25 °C, pH 6.8.
The test system of data set [7] is 2,3,5-F3Y158 InhA. It counts as biochemical, Mycobacterium tuberculosis.
In data set [8] the target is 3,5-F2Y158 InhA. It counts as biochemical, Mycobacterium tuberculosis. As to conditions: read-out: Kiapp; PT166, rapid reversible, global fit to equations 6 and 7.
Data set [9] deals with T1, wild-type InhA. As to conditions: read-out: Kiapp; PT166, rapid reversible, global fit to equations 6 and 7.
For data set [10], the target named is 3-FY158 InhA. As to conditions: read-out: Kiapp; PT166, rapid reversible, global fit to equations 6 and 7.
Data set [11] deals with Y158F mutant. As to conditions: cited from earlier work.

Values joined by “and” are separate entries in the source; they are usually repeats but may differ in a detail not shown here. Equal entries are not always repeated.

Take `N[C@@H](Cc1cc(F)c(O)c(F)c1F)C(=O)O` [2,3,5-F3Y, 2,3,5-trifluoroTyr]: the “pKa of the hydroxyl group” value in data set [1] worked out at 6.5.
For `CCCCCCCCC/C=C/C(=O)SCCNC(=O)CCNC(=O)[C@H](O)C(C)(C)COP(=O)(O)OP(=O)(O)OC[C@H]1O[C@@H](n2cnc3c(N)ncnc32)[C@H](O)[C@@H]1OP(=O)(O)O` [DDCOA, trans-2-dodecenoyl-CoA], the “fold higher KMapp for dd-CoA than wild-type InhA” value in data set [2] is given as ~ 5 fold.
In the case of `NC(=O)C1=CN([C@@H]2O[C@H](COP(=O)(O)OP(=O)(O)OC[C@H]3O[C@@H](n4cnc5c(N)ncnc54)[C@H](O)[C@@H]3O)[C@@H](O)[C@H]2O)C=CC1` [NADH], the Kd (in general, the constant that tells how readily two partners part at equilibrium) is 8.2 ± 0.3 µM in [3] (25 °C, pH 6.8, C-terminal His-tag InhA); 8.7 ± 0.2 µM in data set [4]; 8.1 ± 0.5 µM in [5]; 7.1 ± 0.6 µM in [6]. Moreover, the “N (Hill coefficient)” value in data set [3] (fit to Equation 1) stood at 3.1 ± 0.3.
Take `CCCCCCc1cc(=O)c(Oc2ccccc2C)cn1C` [PT166]: the “fold change (decrease in affinity) in Kiapp compared to wild-type” value in data set [7] (PT166, 2,3,5-F3Y158 InhA vs wild-type) was ~ 7 fold and 7 fold. In addition, the Ki came to 0.213 ± 0.002 µM in data set [7] (read-out: Kiapp, PT166, rapid reversible, global fit to equations 6 and 7); 0.048 ± 0.001 µM in [8]; 0.031 ± 0.001 µM in data set [9]; 0.033 ± 0.001 µM in [10].
Turning to `Oc1cc(Cl)ccc1Oc1ccc(Cl)cc1Cl` [triclosan], the “fold lower affinity for Y158F mutant compared to wild-type InhA” value in data set [11] is listed as ~ 100 fold.
